Results on 3 compounds are retold here after article PMC6626684 (Biochemical and biophysical research communications, 2019).

The target of one assay is WT mTRPV1 (Mus musculus, UniProt Q704Y3). Briefly: Live-cell calcium fluorescence imaging. It counts as cell-based.
For assay [1] the following is noted: psychophysical tests; cited from earlier work.
The target in assay [2] is T1, WT TRPV1 (Mus musculus, UniProt Q704Y3). Briefly: Single-channel inside-out patch-clamp recording, WT channel. It counts as cell-based. The following applies: for Hill slope factor: electrophysiology. On the technique in general: The patch-clamp technique gives a direct electrical read-out from membranes.
For a further assay, the target named is mTRPV1 T551V (Mus musculus, UniProt Q704Y3, T551V). Briefly: Live-cell calcium fluorescence imaging. In kind it is cell-based. The note with it: for Hill slope factor: calcium imaging, T551V.
Assay [3] has as its target T2, TRPV1 T671S (Mus musculus, UniProt Q704Y3, T671S). The note with it: capsaicin stimulation; cited from earlier work.
The target of assay [4] is T1, WT TRPV1. The following applies: mTRPV1; cited from earlier work.
A further assay has as its target mTRPV1 E571A (Mus musculus, UniProt Q704Y3, E571A). Briefly: Live-cell calcium fluorescence imaging. It counts as cell-based.
A further assay concerns the target TRPV1 T671V (Mus musculus, UniProt Q704Y3, T671V). Briefly: Single-channel inside-out patch-clamp recording, T671V mutant. It counts as cell-based.
Another assay has as its target TRPV1 E571A (Mus musculus, UniProt Q704Y3, E571A). Briefly: Single-channel inside-out patch-clamp recording, E571A mutant. It counts as cell-based. The following applies: for Hill slope factor: electrophysiology, E571A.
The target of another assay is TRPV1 T551V (Mus musculus, UniProt Q704Y3, T551V). Briefly: Single-channel inside-out patch-clamp recording, T551V mutant. In kind it is cell-based. The note with it: for Hill slope factor: electrophysiology; for Hill slope factor / open probability: T551V.
The subject of assay [5] is non-transfected HEK293 cells. Briefly: Calcium imaging control in non-transfected cells. It counts as cell-based.
In assay [6] the target is T2, TRPV1 T671S. Briefly: Single-channel inside-out patch-clamp recording, T671S mutant. In kind it is cell-based. The following applies: most piperine concentrations tested. In outline: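 HEK293 cells transiently transfected (Lipofectamine 2000) with eYFP-fused mouse TRPV1 mutant, used 1–2 days later. Inside-out patches held at 0 mV for 50 ms, stepped to +80 mV for 1 s. Symmetrical 130 mM NaCl, 0.2 mM EDTA, 3 mM HEPES pH 7.2, no Ca2+, 25°C. Filtered at 2.25 kHz, sampled at 10 kHz. Po from Gaussian fits to all-point histograms; patches with >2 channels discarded. Repeated-measures two-way ANOVA.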

Sequence of TRPV1 E571A (Q704Y3 whole entry E571A): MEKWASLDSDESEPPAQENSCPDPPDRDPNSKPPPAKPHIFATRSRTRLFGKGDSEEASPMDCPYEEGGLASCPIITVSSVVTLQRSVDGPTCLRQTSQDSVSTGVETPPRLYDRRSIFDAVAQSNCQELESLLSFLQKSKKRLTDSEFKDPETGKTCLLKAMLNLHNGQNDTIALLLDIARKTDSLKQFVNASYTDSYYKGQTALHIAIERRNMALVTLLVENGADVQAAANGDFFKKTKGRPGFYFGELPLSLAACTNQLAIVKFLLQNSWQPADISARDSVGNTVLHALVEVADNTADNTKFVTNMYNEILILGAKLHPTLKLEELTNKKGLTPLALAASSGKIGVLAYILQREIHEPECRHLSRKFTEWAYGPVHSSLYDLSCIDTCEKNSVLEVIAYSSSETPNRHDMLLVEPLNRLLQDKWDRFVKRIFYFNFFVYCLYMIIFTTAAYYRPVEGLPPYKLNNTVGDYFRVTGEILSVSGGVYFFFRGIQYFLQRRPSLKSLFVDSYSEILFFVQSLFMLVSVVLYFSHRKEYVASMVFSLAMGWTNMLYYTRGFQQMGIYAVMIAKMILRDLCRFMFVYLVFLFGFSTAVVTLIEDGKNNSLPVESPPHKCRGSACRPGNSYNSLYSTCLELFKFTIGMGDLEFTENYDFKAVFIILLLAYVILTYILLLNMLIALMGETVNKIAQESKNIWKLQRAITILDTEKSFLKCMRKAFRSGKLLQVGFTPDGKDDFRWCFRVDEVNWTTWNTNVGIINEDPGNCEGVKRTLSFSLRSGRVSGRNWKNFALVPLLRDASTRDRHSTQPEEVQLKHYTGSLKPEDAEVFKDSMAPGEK
Sequence of mTRPV1 E571A (Q704Y3 whole entry E571A): as above
Sequence of TRPV1 T551V (Q704Y3 whole entry T551V): as the sequence (Q704Y3 whole entry E571A) above, with T551V, A571E counted along it
Sequence of mTRPV1 T551V (Q704Y3 whole entry T551V): as the sequence (Q704Y3 whole entry E571A) above, with T551V, A571E counted along it
T1 sequence (Q704Y3 whole entry): as the sequence (Q704Y3 whole entry E571A) above, with A571E counted along it
Sequence of WT mTRPV1 (Q704Y3 whole entry): as the sequence (Q704Y3 whole entry E571A) above, with A571E counted along it
Sequence of TRPV1 T671V (Q704Y3 whole entry T671V): as the sequence (Q704Y3 whole entry E571A) above, with A571E, T671V counted along it
T2 sequence (Q704Y3 whole entry T671S): as the sequence (Q704Y3 whole entry E571A) above, with A571E, T671S counted along it

For `Oc1cc2c(cc1O)CN(C(=S)NCCc1ccc(Cl)cc1)CCC2` [CZP, capsazepine], on WT mTRPV1 (10 μM CZP with 10 μM piperine, calcium imaging), the “inhibition of fluorescence intensity increase induced by 10 μM piperine” value is listed as “almost completely inhibited”.
The term EC50 denotes the concentration giving half of the maximal effect. With `COc1cc(CNC(=O)CCCC/C=C/C(C)C)ccc1O` [capsaicin], the EC50 on WT mTRPV1 came out at 0.1 ± 0.002 µM; at mTRPV1 T551V, 1 ± 0.02 µM; at mTRPV1 E571A, 1 ± 0.04 µM; on TRPV1 E571A, 1.3 ± 0.03 µM; on TRPV1 T551V it was 1.4 ± 0.03 µM. Further, the Hill slope factor was determined as 1.9 on WT mTRPV1 (calcium imaging, WT); 1.9 at WT TRPV1 [2] (WT); 3.3 on mTRPV1 T551V; 3.0 at mTRPV1 E571A (calcium imaging, E571A); 3.0 on TRPV1 E571A; 3.3 at TRPV1 T551V. Further, in assay [1], the relative pungency-taste threshold is 0.6 µM. Besides, the “channel activity of T671S when stimulated” value at TRPV1 T671S [3] is recorded as “wildtype-like activities”. In addition, the maximum open probability result at WT TRPV1 [4] is on record as “above 90%”. Further, the “currents from the same patches” value at TRPV1 T671V (capsaicin (10 μM)) is listed as “robust currents”.
As to `O=C(/C=C/C=C/c1ccc2c(c1)OCO2)N1CCCCC1` [piperine, Piperine], the concentration for a half-maximal effect (EC50) on WT mTRPV1 was 3.3 ± 0.7 µM; on WT TRPV1 [2], 252 ± 38.1 µM; on mTRPV1 T551V it was 5.1 ± 0.7 µM; on mTRPV1 E571A, 3.5 ± 0.5 µM; on TRPV1 E571A, 277 ± 36.5 µM; at TRPV1 T551V, 93.5 ± 15.1 µM. Further, the “fluorescence intensity of the cells at 30 μM” value on WT mTRPV1 (30 μM piperine, WT, consistent with channel desensitization) is reported as “decreased”. Further, the Hill slope factor stood at 2.2 on WT mTRPV1 (calcium imaging, WT); 2.2 on WT TRPV1 [2] (WT); 1.3 at mTRPV1 T551V; 2.2 at mTRPV1 E571A (calcium imaging, E571A); 0.7 on TRPV1 E571A; 0.9 at TRPV1 T551V. The efficacy is 82.7 ± 5.7% at WT mTRPV1 (calcium imaging, WT, normalized to 10 μM capsaicin response) and 77.1 ± 7.3% at mTRPV1 E571A (calcium imaging, E571A, normalized to 10 μM capsaicin response). For the same compound, the “perceived pungency level, times lower than capsaicin” value in assay [1] was 10-to-100 times. Also, the relative pungency-taste threshold in [1] is 10.5 µM. The “open probability (Po)” value at WT TRPV1 [2] (30 μM piperine, WT) is 10%. Also, at WT TRPV1 [2] (WT, extrapolation of Hill fit), the “maximal Po predicted by extrapolation” value was “about 36%”. Further, the “fluorescence signal at 30 μM” value on mTRPV1 T551V (30 μM piperine, T551V expressing cells) is “decreased substantially”; on mTRPV1 E571A (30 μM piperine, E571A expressing cells), “decreased substantially”. Moreover, the “non-specific effects in untransfected cells” value in assay [5] is listed as “no detectable non-specific effects”. Besides, the “open probability compared with wildtype channels” value at TRPV1 T671S [6] is listed as “significantly lower”. Further, at TRPV1 T671V (30 μM piperine), the channel activity result was “no channel activity”. Also, at TRPV1 E571A (read-out: maximum activation open probability (estimated)), the Emax was 22%. Moreover, the open probability on TRPV1 T551V (10 μM piperine) worked out at 12.3 ± 2.2%; at TRPV1 T551V (30 μM piperine), 25.8 ± 5.1%.
